The text below walks through data of ChEMBL document CHEMBL1138560, “Synthesis of amidine and amide derivatives and their evaluation for anti-inflammatory and analgesic activities” (2009).

The subject of one test is Rattus norvegicus. Nature of the test: Antiinflammatory activity against carrageenan-induced paw edema in Charles Foster albino rat at 50 mg/kg, po administered 30 mins before carrageenan challenge measured after 1 to 3 hrs. Type of test: functional. Put shortly: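 Groups of five rats, both sexes, 120–160 g, pregnant females excluded; 30 min after oral dose, 0.20 ml of 1% fresh carrageenan in 0.9% NaCl injected into hind-paw plantar aponeurosis; paw volume by water plethysmometer before and 1–3 h after; % inhibition = [1 − Dt/Dc] × 100 versus carrageenan-only control group of five.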
(The carrageenan paw model is a standard test of acute inflammation.)

A further test relates to Mus musculus. Nature of the test: Analgesic activity against acetic acid-induced writhes in mouse at 50 mg/kg, po administered 30 mins before acetic acid challenge measured for 60 mins. Type of test: functional. A digest of the protocol:
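Mice of both sexes, 20–30 g, non-pregnant, groups of five; oral test dose given 30 min before 0.25 ml/mouse of 0.5% acetic acid; writhes counted over the following 60 min; group mean writhes expressed as percent decrease versus untreated control group of five mice.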

For the compound `N=C(/N=c1\scc(-c2ccccc2)n1-c1ccc([N+](=O)[O-])cc1)c1ccccn1`, the Activity was 26% with Rattus norvegicus and 18% in the test on Mus musculus. In the case of `Cc1ccccc1-n1c(-c2ccccc2)cs/c1=N\C(=N)c1ccccn1`, the Activity in the test with Rattus norvegicus stood at 0%; in the test on Mus musculus it was 50%.

For `N=C(/N=c1\scc(-c2ccccc2)n1-c1ccc(Cl)cc1)c1ccccn1`, the Activity was determined as 17% in the test with Rattus norvegicus and 12% in the test on Mus musculus. For `CC(=O)c1ccc(-n2c(-c3ccccc3)cs/c2=N\C(=O)c2cc(=O)[nH]c(=O)[nH]2)cc1`, in that order: 12% and 8%. Take `O=C(/N=c1\scc(-c2ccccc2)n1-c1ccccc1[N+](=O)[O-])c1cc(=O)[nH]c(=O)[nH]1`: the Activity in the test on Rattus norvegicus is listed as 25%. Same read-out and setting: next, `CC(=O)Oc1ccccc1C(=O)O` [ASPIRIN]: 43%. Turning to `COc1ccc(-n2c(-c3ccccc3)cs/c2=N\C(=O)c2cc(=O)[nH]c(=O)[nH]2)cc1`, the Activity in the test on Rattus norvegicus is recorded as 9%; in the test with Mus musculus it was 8%.

On to `COc1ccccc1-n1c(-c2ccccc2)cs/c1=N\C(=N)c1ccccn1`, for which the Activity with Rattus norvegicus worked out at 23%. `O=C(CC1NC(=O)NC1=O)/N=c1\scc(-c2ccccc2)n1-c1ccc(Cl)cc1` (stereo unspecified): the Activity in the test on Rattus norvegicus stood at 10%; with Mus musculus it was 0%. On to `N=C(/N=c1\scc(-c2ccccc2)n1-c1ccccc1[N+](=O)[O-])c1ccccn1`, for which the Activity in the test with Rattus norvegicus was 49%.

Consider `CC(=O)c1ccc(-n2c(-c3ccccc3)cs/c2=N\C(=N)c2ccccn2)cc1`, for which the Activity in the test with Rattus norvegicus is on record as 20%; with Mus musculus, 25%. With `O=C(/N=c1\scc(-c2ccccc2)n1-c1ccc(Cl)cc1)c1cc(=O)[nH]c(=O)[nH]1`, in the test with Rattus norvegicus, the Activity turned out to be 2%.

As to `CC(C)Cc1ccc(C(C)C(=O)O)cc1` (stereo unspecified) [IBUPROFEN], the Activity in the test with Rattus norvegicus worked out at 39%; in the test on Mus musculus it was 50%. Take `COc1ccc(-n2c(-c3ccccc3)cs/c2=N\C(=N)c2ccccn2)cc1`: the Activity amounted to 17% with Rattus norvegicus and 12% in the test with Mus musculus.

In the test with Rattus norvegicus, `O=C(CC1NC(=O)NC1=O)/N=c1\scc(-c2ccccc2)n1-c1ccc([N+](=O)[O-])cc1` (stereo unspecified) had an Activity of 34%.

On to `O=C(CC1NC(=O)NC1=O)/N=c1\scc(-c2ccccc2)n1-c1ccccc1[N+](=O)[O-]` (stereo unspecified), for which, in the test on Rattus norvegicus, the Activity is given as 17%. Turning to `COc1ccc(-c2cs/c(=N\C(=O)c3cc(=O)[nH]c(=O)[nH]3)n2-c2ccc([N+](=O)[O-])cc2)cc1`, the Activity is recorded as 15% with Rattus norvegicus and 10% with Mus musculus. For `CCOc1ccc(-c2cs/c(=N\C(=N)c3ccccn3)n2-c2ccccc2)cc1`, in that order: 0% and 50%. For `N=C(/N=c1\scc(-c2ccc(Br)cc2)n1-c1ccc2ccccc2c1)c1ccccn1`, the Activity is listed as 0% in the test with Rattus norvegicus and 40% in the test with Mus musculus.
